Reference: ChEMBL document CHEMBL4814057, “4-4-(Anilinomethyl)-3-[4-(trifluoromethyl)phenyl]-1H-pyrazol-1-ylbenzoic acid derivatives as potent anti-gram-positive bacterial agents” (Eur J Med Chem, 2021)
Converted amounts (≈) assume the structure as drawn. The source made the active and inactive calls. The rule behind the calls is not given here.

How the values were obtained:
Bacillus subtilis = assay: Antimicrobial activity against Bacillus subtilis ATCC 6623 assessed as bacterial growth inhibitions by CLSI protocol based microdilution method; assay type: functional
Procedure, shortened: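 Broth microdilution starting at 50 µg/ml with 2-fold serial dilutions; run in triplicate.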

[1] = test system: Staphylococcus epidermidis; assay: Antimicrobial activity against methicillin-resistant Staphylococcus epidermidis ATCC 700296 assessed as bacterial growth inhibitions by CLSI protocol based microdilution method; assay type: functional
[2] = Toxicity in CD1 mouse assessed as effect on alanine transferase level at 50 mg/kg, ip administered as single dose measured after 24 hrs; assay type: organism-based; settings: in vivo
Procedure, shortened: (§1)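 Male CD-1 mice, 8 weeks, 32–37 g, n = 10 per dose. Single IP injection at 5, 20 or 50 mg/kg in 0.9% saline, filter-sterilized; saline vehicle group. Blood taken by cardiac puncture 24 h later. 14 plasma markers measured on a chemistry panel, reported as mean ± SE. Toxicity judged by significance versus controls, normal ranges, dose-dependence and consistency across organ markers.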

Staphylococcus aureus [3] = assay: Antimicrobial activity against antibiotic-resistant Staphylococcus aureus BM-2312 assessed as bacterial growth inhibitions by CLSI protocol based microdilution method; assay type: functional
Enterococcus faecium = assay: Antimicrobial activity against vancomycin-resistant Enterococcus faecium clinical isolate 1091563 by CLSI-based broth microdilution assay; assay type: functional
Staphylococcus aureus [4] = assay: Antimicrobial activity against methicillin-resistant Staphylococcus aureus ATCC 33591 assessed as bacterial growth inhibitions by CLSI protocol based microdilution method; assay type: functional
[5] = Toxicity in CD1 mouse assessed as effect on alkaline phosphatase level in blood at 50 mg/kg, ip administered as single dose measured after 24 hrs; assay type: organism-based; settings: in vivo; procedure, shortened: as §1
Enterococcus faecalis [6] = assay: Antimicrobial activity against vancomycin-susceptible Enterococcus faecalis ATCC 29212 assessed as bacterial growth inhibitions by CLSI protocol based microdilution method
Staphylococcus aureus [7] = assay: Antibacterial activity against methicillin resistant Staphylococcus aureus ATCC 700699 persisters assessed as reduction in viability at 8 times MIC measured within 4 hrs by colony counting method; assay type: functional; settings: time hrs <=4
Procedure, shortened: (§2)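 Stationary-phase S. aureus from overnight CAMHB culture (35 °C, 200 rpm), washed thrice in PBS, diluted to ~5 × 10^8 CFU/ml. Incubated with antibiotic at 35 °C, 200 rpm. Aliquots taken at set times, washed, serially diluted in PBS, drop-plated (6 × 6) on TSA with 5% sheep blood. Colonies counted after 18–20 h at 35 °C. Triplicates.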

[8] = Toxicity in CD1 mouse assessed as effect on kidney 50 mg/kg, ip administered as single dose measured after 24 hrs by TUNEL assay; assay type: organism-based; settings: in vivo
Procedure, shortened: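 Male CD-1 mice, single IP 50 mg/kg in saline; saline control. Acetaminophen 300 mg/kg and cisplatin 20 mg/kg IP as positive controls. At 24 h, liver and kidney paraffin-embedded, 5-µm sections, TUNEL stained with DAPI counterstain, imaged by fluorescence microscopy.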

[9] = Toxicity in CD1 mouse assessed as effect on total protein level at 50 mg/kg, ip administered as single dose measured after 24 hrs; assay type: organism-based; settings: in vivo; procedure, shortened: as §1
Staphylococcus aureus [10] = assay: Antibacterial activity against methicillin resistant Staphylococcus aureus ATCC 700699 persisters assessed as reduction in viability at 4 times MIC measured within 4 hrs by colony counting method; assay type: functional; settings: time hrs <=4; procedure, shortened: as §2
Enterococcus faecalis [11] = assay: Antibiofilm activity against Enterococcus faecalis ATCC 29212 assessed as inhibition of biofilm formation at 2 times MIC after 24 hrs by crystal violet staining based assay relative to control
[12] = Toxicity in CD1 mouse assessed as effect on globulin level at 50 mg/kg, ip administered as single dose measured after 24 hrs; assay type: organism-based; settings: in vivo; procedure, shortened: as §1
Staphylococcus aureus [13] = assay: Antimicrobial activity against methicillin-resistant Staphylococcus aureus ATCC 33592 assessed as bacterial growth inhibitions by CLSI protocol based microdilution method; assay type: functional
Enterococcus faecalis [14] = assay: Antibiofilm activity against Enterococcus faecalis ATCC 29212 assessed as inhibition of biofilm formation at 2 times MIC after 24 hrs by crystal violet staining based assay relative to control; assay type: functional; design: scale not given: the % may be the effect or the level left
Procedure, shortened: (§3)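 Overnight culture brought to 0.5 McFarland in PBS, diluted 1:100 in CAMHB with 1% glucose. Inhibition: cells plus compound (in DMSO) at 2x, 1x, 0.5xMIC, 24 h at 35 °C, triplicate. Destruction: 24 h biofilm grown without drug, washed, fresh medium with compound, further 24 h. Then washed, dried, 0.1% crystal violet, solubilized in 33% acetic acid, OD 620 nm. Controls are DMSO-only and broth-only wells.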

Staphylococcus aureus [15] = assay: Antimicrobial activity against methicillin-resistant Staphylococcus aureus ATCC 700699 assessed as bacterial growth inhibitions by CLSI protocol based microdilution method; assay type: functional
Staphylococcus aureus [16] = assay: Antimicrobial activity against Staphylococcus aureus ATCC 29213 assessed as inhibition of cell wall synthesis at 4 to 8 times MIC measured by liquid scintillation counter; assay type: functional
Procedure, shortened: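 Early-exponential cells resuspended in M9 minimal medium, drug (40x stock) in triplicate, 30 min pre-incubation at 37 °C. [14C]N-acetylglucosamine 0.4 µCi/reaction for 45 min at 37 °C. Stopped with 8% SDS, heated 95 °C 30 min, spotted on nitrocellulose, washed with 0.1% SDS, then scintillation counted.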

Staphylococcus aureus [17] = assay: Antibiofilm activity against Staphylococcus aureus ATCC 25923 assessed as destruction of biofilm formation at 2 times MIC after 24 hrs by crystal violet staining based assay relative to control; assay type: functional; procedure, shortened: as §3
Staphylococcus aureus [18] = assay: Antibiofilm activity against Staphylococcus aureus ATCC 25923 assessed as destruction of biofilm formation at 0.5 times MIC after 24 hrs by crystal violet staining based assay relative to control; assay type: functional, organism-based; procedure, shortened: as §3
Staphylococcus aureus [19] = assay: Inhibition of lipid synthesis in Staphylococcus aureus ATCC 29213 at 4 times MIC measured by liquid scintillation counter; assay type: functional
Procedure, shortened: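 Early-exponential cells in CAMHBII with drug in triplicate. Lipids extracted with chloroform/water, centrifuged, organic phase dried, then scintillation counted.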

[20] = Toxicity in CD1 mouse assessed as effect on creatine level at 50 mg/kg, ip administered as single dose measured after 24 hrs; assay type: organism-based; settings: in vivo; procedure, shortened: as §1
Enterococcus faecalis [21] = assay: Antibiofilm activity against Enterococcus faecalis ATCC 29212 assessed as inhibition of biofilm formation at 0.5 times MIC after 24 hrs by crystal violet staining based assay relative to control
Staphylococcus aureus [22] = assay: Antimicrobial activity against methicillin-susceptible Staphylococcus aureus ATCC 25923 assessed as bacterial growth inhibitions by CLSI protocol based microdilution method; assay type: functional
Enterococcus faecalis [23] = assay: Antibiofilm activity against Enterococcus faecalis ATCC 29212 assessed as inhibition of biofilm formation at 0.5 times MIC after 24 hrs by crystal violet staining based assay relative to control; assay type: functional; design: scale not given: the % may be the effect or the level left; procedure, shortened: as §3
[24] = Toxicity in CD1 mouse assessed as effect on glucose level at 50 mg/kg, ip administered as single dose measured after 24 hrs; assay type: organism-based; settings: in vivo; procedure, shortened: as §1
[25] = Toxicity in CD1 mouse assessed as effect on phosphorus level at 50 mg/kg, ip administered as single dose measured after 24 hrs; assay type: organism-based; settings: in vivo; procedure, shortened: as §1

Structure (SMILES): O=C(O)c1ccc(-n2cc(CNc3cc(F)cc(C(F)(F)F)c3)c(-c3ccc(C(F)(F)F)cc3)n2)cc1
- MIC (Bacillus subtilis): 0.78 µg/mL (≈ 1.49 µM)
- MIC [1]: 1.56 µg/mL (≈ 2.98 µM)
- Activity [2]: Non-Toxic
- MIC (Staphylococcus aureus [3]): 0.78 µg/mL (≈ 1.49 µM)
- MIC (Enterococcus faecium): 4 µg/mL (≈ 7.64 µM)
- MIC (Staphylococcus aureus [4]): 0.39 µg/mL (≈ 0.745 µM)
- Activity [5]: Non-Toxic
- MIC (Enterococcus faecalis [6]): 1.56 µg/mL (≈ 2.98 µM)
- Activity (Staphylococcus aureus [7]): 3 log10CFU/ml
- Activity [8]: Non-Toxic
- Activity [9]: Non-Toxic
- Activity (Staphylococcus aureus [10]): 2 log10CFU/ml
- inhibition (INH) (Enterococcus faecalis [11]): 90%
- Activity [12]: Non-Toxic
- MIC (Staphylococcus aureus [13]): 0.78 µg/mL (≈ 1.49 µM)
- Activity (Enterococcus faecalis [14]): 90%
- MIC (Staphylococcus aureus [15]): 0.78 µg/mL (≈ 1.49 µM)
- inhibition (INH) (Staphylococcus aureus [16]): >80%
- Activity (Staphylococcus aureus [17]): 70%
- Activity (Staphylococcus aureus [18]): inactive
- inhibition (INH) (Staphylococcus aureus [19]): 100%
- Activity [20]: Non-Toxic
- inhibition (Enterococcus faecalis [21]): Active
- MIC (Staphylococcus aureus [22]): 0.39 µg/mL (≈ 0.745 µM)
- Activity (Enterococcus faecalis [23]): 75%
- Activity [24]: Non-Toxic
- Activity [25]: Non-Toxic
